This note sets out measurements from ChEMBL document CHEMBL1155512, “Chemoenzymatic synthesis and cannabinoid activity of a new diazabicyclic amide of phenylacetylricinoleic acid” (Bioorg Med Chem Lett, 2010).

In data set [1] the test system is Rattus norvegicus. In words: Increase of pain perception in Wistar rat assessed as latency at 20 to 40 mg/kg, ip measured after 30 to 45 mins by hotplate method in presence of AM251. It counts as functional, organism-based. The essentials: (§1)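 Individually housed rats (22 °C, 12:12 h light–dark, food and water ad libitum) were randomized to ip vehicle, 10, 20 or 40 mg/kg. Extra groups (n = 10) got 20 or 40 mg/kg 15 min after AM251 (3 mg/kg ip); another group got AM251 alone. Pain perception was read as hot-plate latency to signs of discomfort.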

Data set [2] relates to Rattus norvegicus. Nature of the data set: Effect on sleep-awake cycle in Wistar rat assessed as increase in rapid eye movement sleep at 20 mg/kg, ip measured up to 4 hrs by electromyographic analysis in presence of AM251. The data set is classed as functional, organism-based. On the set-up: dose 20 mg/kg. The essentials:
(§2)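 Rats (n = 6/group) had two hippocampal EEG electrodes implanted stereotaxically under ketamine/xylazine/acepromazine anaesthesia, then recovered 10 days and habituated 24 h. Two ip injections 15 min apart: DMSO (1 ml/kg) or AM251, then vegetal oil (1 ml/kg) or test drug. Dosing was at dark-phase onset. Wake, SWS and REMS were scored from EEG/EMG as time per hour over 12 h, plus sleep latency.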

The subject of data set [3] is Rattus norvegicus. In words: Reduction of core temperature in Wistar rat at 10 to 40 mg/kg, ip after 15 mins. Conditions: dose mg/kg 10-40; route intraperitoneal. It counts as functional. The essentials: (§3)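 Individually housed rats (22 °C, 12:12 h light–dark) were randomized to ip vehicle, 10, 20 or 40 mg/kg. Extra groups (n = 10) got 20 or 40 mg/kg 15 min after AM251 (3 mg/kg ip), plus an AM251-alone group. Core temperature was measured with a rectal probe after injection.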

The test system of data set [4] is Rattus norvegicus. Nature of the data set: Reduction of core temperature in Wistar rat at 10 to 40 mg/kg, ip measured up to 45 mins in presence of AM251. It counts as functional, organism-based. The essentials: as §3
Data set [5] deals with Rattus norvegicus. In words: Reduction of core temperature in Wistar rat at 10 to 40 mg/kg, ip up to 45 mins. Particulars: dose mg/kg 10-40; route intraperitoneal. It counts as functional. The procedure, abridged: as §3
For data set [6], the system named is Rattus norvegicus. In words: Effect on sleep-awake cycle in Wistar rat assessed as increase in rapid eye movement sleep at 20 mg/kg, ip measured up to 4 hrs by electromyographic analysis. The data set is classed as functional, organism-based. More on the design: dose 20 mg/kg. The procedure, abridged:
as §2

For data set [7], the system named is Rattus norvegicus. In words: Induction addiction in Wistar rat at 20 mg/kg, ip assessed as signs of dependence. It counts as ADME, organism-based. On the set-up: dose 20 mg/kg, route intraperitoneal. Particulars: in vivo. The procedure, abridged:
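Conditioned place preference test at 20 mg/kg; time spent in the drug-paired compartment A was recorded as the index of rewarding effect or dependence.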

Data set [8] concerns Rattus norvegicus. In words: Reduction of core temperature in ip dosed Wistar rat up to 45 mins. The data set is classed as functional, organism-based. The procedure, abridged:
as §3

Data set [9] relates to Rattus norvegicus. Nature of the data set: Increase of pain perception in ip dosed Wistar rat assessed as latency after 30 to 45 mins by hotplate method. The data set is classed as functional, organism-based. The essentials: as §1
The subject of data set [10] is Rattus norvegicus. In words: Increase of pain perception in Wistar rat assessed as latency at 10 to 40 mg/kg, ip measured after 30 to 45 mins by hotplate method. The data set is classed as functional, organism-based. The essentials:
as §1

The subject of data set [11] is Rattus norvegicus. In words: Effect on sleep-awake cycle in Wistar rat assessed as increase in non rapid eye movement sleep at 20 mg/kg, ip measured up to 4 hrs by electromyographic analysis. The data set is classed as functional, organism-based. On the set-up: dose 20 mg/kg. The essentials:
as §2

Activity calls are given as the source filed them. The rule behind the calls is not given here.

As for `CCCCCC[C@H](C/C=C\CCCCCCCC(=O)N1CC2CC1CN2C)OC(=O)Cc1ccccc1` (stereo partly specified), the result in the data set on Rattus norvegicus [1], with Rattus norvegicus [2], with Rattus norvegicus [4], with Rattus norvegicus [8] and with Rattus norvegicus [9] was inactive. Also, the T in the data set with Rattus norvegicus [3] amounted to 1 °C; in the data set on Rattus norvegicus [5], 1.5 °C. The result in the data set on Rattus norvegicus [6], with Rattus norvegicus [10] and in the data set on Rattus norvegicus [11] was Active. Besides, the Activity result in the data set on Rattus norvegicus [7] is “Non-toxic”.
